Measurements gathered from unrelated publications.
Compare with care: the assays were run in different laboratories. Values after ≈ are worked out from the molar mass of the structure shown.

`O=C(O)c1cn(C2CC2)c2cc(N3CCNCC3)c(F)cc2c1=O` has an MBC of 0.5 µg/mL (≈ 1.51 µM) (Bacillus subtilis; microbial killing, broth dilution).
For `CCOC(=O)c1nc2ccccc2c(=O)n1Cc1cn(-c2ccc(C)cc2)nn1`, the IC50 was 8.4 µg/mL (Nakaseomyces glabratus; microbial growth, broth dilution; ATCC90030; 24 h).
`N#CC(=Cc1cn(-c2ccccc2)nc1-c1ccccc1)C1=NC(=O)CS1` has an MBC of 0.25 µg/mL (≈ 0.675 µM) (Bacillus subtilis; microbial killing, broth dilution).
`CCOC(=O)c1nc2ccccc2c(=O)n1Cc1cn(-c2ccccc2OC)nn1` gave an IC50 of 81.8 µg/mL (Nakaseomyces glabratus; microbial growth, broth dilution; ATCC90030; 24 h).
The IC50 of `C[C@@H](c1ncncc1F)[C@](O)(Cn1cncn1)c1ccc(F)cc1F` is reported as 28.9 µM (Acanthamoeba polyphaga; parasite growth, resazurin; 96 h).
`CCOC(=O)c1nc2ccccc2c(=O)n1Cc1cn(-c2ccc(C(=O)O)cc2)nn1` has an IC50 of 87.7 µg/mL (Nakaseomyces glabratus; microbial growth, broth dilution; ATCC90030; 24 h).
The MBC of `O=C(O)CN1C(=O)/C(=C/c2c3ccccc3c(-c3ccc(N(c4ccccc4)c4ccccc4)cc3)c3ccccc23)SC1=S` is reported as greater than 1000 µg/mL (Bacillus subtilis; microbial killing, broth dilution; ATCC6633).
`Cc1ccccc1-n1cc(Cn2c(C(=O)O)nc3ccccc3c2=O)nn1` gave an IC50 of 358 µg/mL (Nakaseomyces glabratus; microbial growth, broth dilution; ATCC90030; 24 h).
`N=C(NCCCCCCNC(=N)NC(=N)Nc1ccc(Cl)cc1)NC(=N)Nc1ccc(Cl)cc1` has an IC50 of 9.41 µM (Acanthamoeba polyphaga; parasite growth, resazurin; 96 h).
The inhibition zone of `Cc1c(NN=C2SC(C(C#N)=Cc3ccccc3)=NC2=O)c(=O)n(-c2ccccc2)n1C` is reported as 17 mm (Bacillus subtilis; microbial growth, well diffusion; 100000 µg/mL).
`CC(C)Oc1c(-n2cc(-c3ccc(NC(=O)C(CC(N)=O)NC(=O)c4ccc(NC(=O)c5ccc(C#N)cc5)cc4)cc3)nn2)ccc(C(=O)Nc2ccc(C(=O)O)cc2)c1O` (stereo not shown) has an MIC of 2 µg/mL (≈ 2.39 µM) (Proteus vulgaris; microbial growth; DSM2140).
`CCCCCCC/C=C/C(=O)N1C(=O)/C(=C(\O)c2ccncc2)C(=O)C1CC(C)C` (stereo not shown) gave an MIC of greater than 200 µg/mL (Proteus vulgaris; microbial growth; ATCC33420).
With `O=C1NC(=S)N/C1=C\c1ccc(-c2ccc(N(c3ccccc3)c3ccccc3)cc2)c2ccccc12` the MBC was greater than 1000 µg/mL (Bacillus subtilis; microbial killing, broth dilution; ATCC6633).
`C/C(O)=C1\C(=O)C(CC(C)C)N(C(=O)CCCCCc2ccccc2)C1=O` (stereo not shown) has an MIC of greater than 200 µg/mL (Proteus vulgaris; microbial growth; ATCC33420).
With `Cc1c(NN=C2SC(CC#N)=NC2=O)c(=O)n(-c2ccccc2)n1C` the inhibition zone was 14 mm (Bacillus subtilis; microbial growth, well diffusion; 100000 µg/mL).
With `C[C@@H]1[C@H](O)[C@@H](C)/C=C/C=C/C=C/C=C/C=C/C=C/C=C/[C@H](O[C@@H]2O[C@H](C)[C@@H](O)[C@H](N)[C@@H]2O)C[C@@H]2O[C@](O)(C[C@@H](O)C[C@@H](O)[C@H](O)CC[C@@H](O)C[C@@H](O)CC(=O)O[C@H]1C)C[C@H](O)[C@H]2C(=O)O` the IC50 was 0.26 µM (Cryptococcus neoformans; microbial growth; ATCC90113).
For `C/C(O)=C1\C(=O)C(CC(C)C)N(C(=O)C=Cc2ccccc2)C1=O` (stereo not shown), the MIC was greater than 200 µg/mL (Proteus vulgaris; microbial growth; ATCC33420).
`CCOC(=O)c1c(N)csc1-c1cn(-c2ccccc2)nc1-c1ccccc1` gave an inhibition zone of 23 mm (Bacillus subtilis; microbial growth, well diffusion; 100000 µg/mL).
The MBC of `O=C1NC(=S)N/C1=C\c1ccc(-c2ccc(N(c3ccccc3)c3ccccc3)cc2)cc1` is reported as greater than 1000 µg/mL (Bacillus subtilis; microbial killing, broth dilution; ATCC6633).
The inhibition zone of `N#CC(=Cc1ccc(Cl)cc1)C1=NC(=O)C(=Cc2cn(-c3ccccc3)nc2-c2ccccc2)S1` is reported as 22 mm (Bacillus subtilis; microbial growth, well diffusion; 100000 µg/mL).
With `CCCCCCC/C=C/C(=O)N1C(=O)/C(=C(\O)c2ccccc2)C(=O)C1CC(C)C` (stereo not shown) the MIC was greater than 200 µg/mL (Proteus vulgaris; microbial growth; ATCC33420).
`Cc1c(NC(=O)CC2=NC(=O)CS2)c(=O)n(-c2ccccc2)n1C` has an MBC of 2 µg/mL (≈ 5.81 µM) (Bacillus subtilis; microbial killing, broth dilution).
`O=C1NC(=S)S/C1=C\c1ccc(-c2ccc(N(c3ccccc3)c3ccccc3)cc2)c2ccccc12` has an MBC of greater than 1000 µg/mL (Bacillus subtilis; microbial killing, broth dilution; ATCC6633).
`CCOC(=O)c1nc2ccccc2c(=O)n1Cc1cn(-c2cccc(F)c2)nn1` gave an IC50 of 365 µg/mL (Nakaseomyces glabratus; microbial growth, broth dilution; ATCC90030; 24 h).
The MBC of `CCOC(=O)c1c(N)csc1-c1cn(-c2ccccc2)nc1-c1ccc(C)cc1` is reported as 0.25 µg/mL (≈ 0.62 µM) (Bacillus subtilis; microbial killing, broth dilution).
